Fewer inactive variants are shown than the library holds.
B1: tRNA (parent)
chain: GUUCCGUUGGCGUAAUGGUAACGCGUCUCCCUCCUAAGGAGAAGACUGCGGGUUCGAGUCCCGUACGGAACG

Variants of: B1
Assay: yeast fitness relative to wild type (ratio to wild type); higher = fitter; tRNA-Arg(CCU), competitive growth, 37 C, YPD
Summary of the method: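 For this measurement, the tRNA-Arg(CCU) gene was varied by chemical synthesis at a 3% per-site mutation rate across 69 sites, and each variant was placed at the native genomic locus in Saccharomyces cerevisiae. The pooled strains went through a 24-hour competition in YPD at 37°C in six parallel replicates, with amplicons from start and end populations read by 100-nucleotide paired-end sequencing. Darwinian fitness relative to wild type followed from the change in each genotype's frequency. Genotypes needed ≥ 100 starting reads, and estimates < 0.5 were set to 0.5.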

Point of comparison: GUUCCGUUGGCGUAAUGGUAACGCGUCUGCCUAAUAAGGAGAAGACUGCGGGUUCGUGUCCCGUACGGAACG, yeast fitness 0.54. Against it:
- GUUCCGUUGGCGUAAUGGUAACGCGUCCCCCUCCUAAGGAGAAGACUGCGGGUUCGAGUCGCGUACAGAACG — lower, ≤ 0.5
- GUUCCGUUGGCGUAAUGGUAACGCGUCUCCCUCGUAAGGAGCAGACUGCGGGUUAGAGUUCCGUACGGAACG — lower, ≤ 0.5
- GUUGCGUUGGCGUAAUGGUAACGCGUCUCCCACGUAAGGACAAGACUGCGGGUUCGAGUCCCGUACGGAACG — lower, ≤ 0.5
- GUUCCGUUGGUGUAAUGGUAACGCGUCUCCCUCCUAAGGAGCAGACUGCGGGUUCGAGUCCCGUGCGGAACG — higher, 0.658
- GUUCCGUUGGAGUAAUGGUAACGCGUCUCCCUCCAAAGGAGAAGACUGCGGGAUCGAGUCCCGUACGGAACG — lower, ≤ 0.5
- GUUCCGUUGCCGUAAUGGUAACGGGUCUCCCUCCUAAGGAGAAGACUGUGGGUUCGAGUCCCGUACGGAACG — lower, ≤ 0.5
- GGUCCGUUGGUGUAAUGGUAACGCGUGUCCCUCCUAAGGAGAAGACUGCGGCUUCGAGUCCCGUACGGAACG — lower, ≤ 0.5
- GUUCCCUUGGCGUAAUGGUCACGCGUCUCCCUCCUAAGGGGUAGACUGCGGGUUCGAAUCCCAUACAGAACG — lower, 0.519
- GUUUUGUUGGCGUAAUGAUAACGCAUCUCCCUUCUAAGGAGAAGACUACGGAUUCGAGUCCCGUACGGUACG — lower, ≤ 0.5
- GUUUCGUUGCCGUAAUGGUAACGCGUCUCCCUCCUAAGGAGAAGACUGCGGGUUCGAGUGCCGUACAGAACG — lower, ≤ 0.5
- GUUCCGUUGGCGUAACGGUAACGCGUCUCUCUCCUUAGGAGAAGACUGCGGGUUCGAGUCCCGUACGGAACG — lower, ≤ 0.5
- GUUCCGUUGGCGUAAUGGCUACGCGUCUCCCUCCUAAGGAGAAGACUGCGGGUUCGAGUCCCGUACGGUACG — higher, 1.05
- GUUCCGUUGACGGAAUGGUAACGCGUUUCCCUCCUAAGGAGAAGAGUGCGGGUUCGAGUCCCGUACGGAACG — lower, ≤ 0.5
- GUUCCGUAGGCGUAAUGGUAACGCGUCUCCCUCCUAAGGAGAAGACUGCGGGUUCGAGUCCCAUACGGAACG — higher, 0.597
- GUUCCGUUGGCGUAAUGGUAACGCGUCUCGCUCCUAAGGAGAAGACUGCGGGUCCGAGUCCCGUACGGAACG — higher, 0.568
- GUUCCGUUGGCGUAAUGGUAACGCGUCUCCCUCCUAAGGAGAAGACCGAGGGUUCGAGUCCCGUACGGAACG — higher, 0.65
- GUUCCGUUGGCGUAAUGGUAACGCGUCUCCCUCCUAAGGAGAAGACUGUGGGUUCAAGUCCCGUACGGAACG — higher, 1.03
- GUUCCGCUGGGGUAAUGGUAACGUGUCUCCCUCCUAAGGAGAAGACUACGGGUUCGGGUCCCGUAUGGACCG — lower, ≤ 0.5
- GUUCCGUUGCCGAGAUGGUGAAGGGUCUCCCGCCUAAGGAGAAGACUGCGGGUUCGAGUCCCGUACGGAACG — lower, ≤ 0.5
- GUUCCGUUGGCGUAAUGGUAACGCGUCUCCCUCCUAAGGAGAAGAUUGCAGGUUCGAGUCCCGUACGGAACG — higher, 0.965
- GUUCUGUUGGCGUAAUGGUAACCCGUCUCCCUCCUAAGGAGAAGACUGCGGGUUCGAGUCCCGUACGGCACG — lower, ≤ 0.5
- GUUCCGUUGGCGUAAUGGUAACGCGUCUCCCUCCUAAGGAGAAGACUGCGGGUUCGACUCCCGUACGGCACG — higher, 1.02
- GGUCCGUUGGCGUAAUGGUAAUGGGUCUCCCUCCUAAGGAGAAGACUGCGGGUUCGAGUCCCAUACGGCACG — lower, ≤ 0.5
- GUUCCGUUGGCGUAAUGGUAACGCGUCACCCUCCUAACGAGAAGACUGCGGGUUCGAGUCCCGUACGGAACG — higher, 0.541
- GUUCCGAUGGCGUAAUGGUACCGCGUCUCUCUCCUAAGGAGCAGACUCCGGGUUCGAGUCCCGUACGGAACG — lower, ≤ 0.5
- GUUUCGUUGGCGUAAUGGUAACGCGACUCCCUCCUAAGGAGAAGACUGCGGGUUCAAGUCCCGUACGGAACG — higher, 0.632
- GUUCCGUUGGCGUAAUGGUAACGCGUCUCCCUCCUAAGGAGAAGACUGGCGGUUCGAGUCCCGUACGGAACG — higher, 0.613
- GAUCCGUUGGCGUAAUGGUAACGCGUCUCCCUCCUAAGGUGAAGACUGCGGGUUCGAGUCCCGUCCGGAACG — lower, ≤ 0.5
- GUUCCGUUGGCGUAAUGGUAAUGCGUCUCCCUCCUCAGGAGAAGACUGUGGGUUCGAGUCCCGUGCGGAACG — lower, 0.528
- GUUCUGUCGGCGUAAUGGUGACGCGUCUCACUCCUAAGGAGAAGACUGCGGGUUCGAGUCUCGUACGGAACG — higher, 0.544
- GUUCCGUUGGCGUAAUGGUAACGCGUCUCCCUCCUCAGGAGAAGACUGCGGAUUCGAGUCACGUACGGAACG — lower, ≤ 0.5
- GUUCCAUUGGCGUAAUGGUAACGCGUCUCCCUCCUAAGGAGAAGACUGCGGGUUCGAGUCCCGUACGGAUCG — higher, 0.958
- GUUCCGUUGGCGUAAUGGUAACGCGUCUCCCUCCUAAGGAGAAGACUGCGGGGUCGAGUCCCGCACGGAACG — higher, 0.669
- GUGCCGUUGGCGUAAUGGUAACGCGUCUCCCUCCUAAGGAGAGGUCUGCGGGUUCGAGUCCCGUACGGAACG — lower, 0.539
- GUUCCGUUGGCGUAAUGGUAACGCGUUUCCCUCCUAAGGAGAAGACUAUGGGUUCGAGUCCCGUACGGAUCG — higher, 0.752
- GUUCCGUUGGCGUAAUGGUAAUGCGUCUCCCUCCCAAGGAGAAGACUGUGGGUUCGAGUCCCGUACGGAACG — lower, ≤ 0.5
- GUUCCGUUGGCGUAAUGGUAACGCGUCUCCCUCCUAAGGAGGACACUGCGGGUUCGAGUCCCGUCCGGAACG — higher, 0.563

— the RNAGym collection of RNA variant scans (doi:10.1126/science.aae0568)
